Data as given in the array DNA melting data of Ke et al. (doi:10.1101/2024.01.08.574731).

Tests used:
[1] = folding enthalpy; higher = less favourable; fluorescence melt of hairpins on a sequencing array, two-state fit; details: sodium 0.088 M
How it was run: (§1)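 Cy3 signals were normalised both to pre-quench Cy3 and to control constructs. They came from library hairpins carrying annealed Cy3 and quencher oligos on a sequenced MiSeq flow cell, imaged in 50 mM Na-HEPES pH 8.0, 25 mM NaCl, in 2.5 °C steps up to 60 °C. Bootstrapped two-state fits gave melting temperature and folding enthalpy, and four replicates were combined by inverse variance. Fitted temperatures were then raised by 9.35 °C to match UV melts.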

[2] = melting temperature; fluorescence melt of hairpins on a sequencing array, two-state fit, raised by 9.35 °C to match UV melts; details: sodium 0.088 M
How it was run: as §1

GCGTAACGAAAGTTGCGC (((.(((....))).)))
folding enthalpy [1]: -53 kcal/mol
Tm [2]: 63 °C

GCGTAAGAACGC ((((....))))
folding enthalpy [1]: -15.8 kcal/mol
Tm [2]: 49.5 °C

GCGTAATCGAAAGATCGC (((..(((....))))))
folding enthalpy [1]: -25.1 kcal/mol
Tm [2]: 45.6 °C

GCGTACAACGC ((((...))))
folding enthalpy [1]: -22.4 kcal/mol
Tm [2]: 55.6 °C

GCGTACACACGC ((((....))))
folding enthalpy [1]: -23.9 kcal/mol
Tm [2]: 51.4 °C

GCGTACCCGAAAGGGCGC (((..(((....))))))
folding enthalpy [1]: -22.1 kcal/mol
Tm [2]: 56.4 °C

GCGTACCGAAAGGTCGC (((.(((....))))))
folding enthalpy [1]: -36.5 kcal/mol
Tm [2]: 63.5 °C

GCGTACCGACGC ((((....))))
folding enthalpy [1]: -22.5 kcal/mol
Tm [2]: 50.9 °C

GCGTACGAAAGTAAGCGC ((((((....)))..)))
folding enthalpy [1]: -30.9 kcal/mol
Tm [2]: 56.8 °C

GCGTACGAAAGTAATCGC ((((((....)))..)))
folding enthalpy [1]: -23.6 kcal/mol
Tm [2]: 44.1 °C

GCGTACGAAAGTAGCGC ((((((....))).)))
folding enthalpy [1]: -31.1 kcal/mol
Tm [2]: 68.8 °C

GCGTACGAAAGTATACGC ((((((....)))..)))
folding enthalpy [1]: -34 kcal/mol
Tm [2]: 51.4 °C

GCGTACGAAAGTATCCGC ((((((....)))..)))
folding enthalpy [1]: -23.5 kcal/mol
Tm [2]: 38.6 °C

GCGTACGAAAGTATGCGC ((((((....)))..)))
folding enthalpy [1]: -37.5 kcal/mol
Tm [2]: 58.4 °C

GCGTACGGAAACATACGC (((((.(....).)))))
folding enthalpy [1]: -33.8 kcal/mol
Tm [2]: 46.8 °C

GCGTACTGACGC ((((....))))
folding enthalpy [1]: -21.9 kcal/mol
Tm [2]: 52.4 °C

GCGTAGCGAAAGCCGCGC (((..((....))..)))
folding enthalpy [1]: -16.2 kcal/mol
Tm [2]: 61.6 °C

GCGTAGCGAAAGCTCGC (((.(((....))))))
folding enthalpy [1]: -16.4 kcal/mol
Tm [2]: 63.3 °C

GCGTAGCGAAAGCTCGGC ((..(((....)))..))
folding enthalpy [1]: -7.84 kcal/mol
Tm [2]: 39.9 °C

GCGTAGGGAAACTTGCGC (((.(.(....).).)))
folding enthalpy [1]: -28.5 kcal/mol
Tm [2]: 42.3 °C

GCGTAGTCACGC ((((....))))
folding enthalpy [1]: -21.2 kcal/mol
Tm [2]: 51.5 °C

GCGTATACGAAAGTACGC (((..(((....))))))
folding enthalpy [1]: -35.4 kcal/mol
Tm [2]: 51.6 °C

GCGTATCCACGC ((((....))))
folding enthalpy [1]: -26.4 kcal/mol
Tm [2]: 51.7 °C

GCGTATCCGAAAGGACGC (((..(((....))))))
folding enthalpy [1]: -27.1 kcal/mol
Tm [2]: 50.2 °C

GCGTATCGAAAGATGCGC (((.(((....))).)))
folding enthalpy [1]: -43.8 kcal/mol
Tm [2]: 66.3 °C

GCGTATGGAAACATACAC (.(((((....))))).)
folding enthalpy [1]: -15.8 kcal/mol
Tm [2]: 36.7 °C

GCGTATGTACGC ((((....))))
folding enthalpy [1]: -22.4 kcal/mol
Tm [2]: 54.8 °C

GCGTATTAACGC ((((....))))
folding enthalpy [1]: -22.1 kcal/mol
Tm [2]: 53.8 °C

GCGTATTCGAAAGAACGC (((..(((....))))))
folding enthalpy [1]: -24.4 kcal/mol
Tm [2]: 42.2 °C

GCGTCACGACGC ((((....))))
folding enthalpy [1]: -31.7 kcal/mol
Tm [2]: 58.6 °C

GCGTCAGCGAAAGCTCGC (((..(((....))))))
folding enthalpy [1]: -10.1 kcal/mol
Tm [2]: 47.2 °C

GCGTCAGGAAACTGGTGC ((..(((....)))..))
folding enthalpy [1]: -27.1 kcal/mol
Tm [2]: 41.6 °C

GCGTCCCCGAAAGGGCGC (((..(((....))))))
folding enthalpy [1]: -24.3 kcal/mol
Tm [2]: 65.2 °C

GCGTCCGAAAGGAGGCGC ((((((....)))..)))
folding enthalpy [1]: -36.3 kcal/mol
Tm [2]: 67.5 °C

GCGTCCGAAAGGATACGC ((((((....)))..)))
folding enthalpy [1]: -29.2 kcal/mol
Tm [2]: 55.5 °C

GCGTCCGAAAGGATCGC ((((((....))).)))
folding enthalpy [1]: -37.8 kcal/mol
Tm [2]: 59.5 °C

GCGTCCGACGC ((((...))))
folding enthalpy [1]: -27.1 kcal/mol
Tm [2]: 53.9 °C

GCGTCCGGAAACGAACGC ((((.((....)).))))
folding enthalpy [1]: -42.8 kcal/mol
Tm [2]: 54.7 °C

GCGTCCGGAAACGGGTGC ((..(((....)))..))
folding enthalpy [1]: -30.8 kcal/mol
Tm [2]: 51.2 °C

GCGTCCTAACGC ((((....))))
folding enthalpy [1]: -26.4 kcal/mol
Tm [2]: 54.8 °C

GCGTCCTACGC ((((...))))
folding enthalpy [1]: -20.2 kcal/mol
Tm [2]: 62.5 °C

GCGTCGAAACGC ((((....))))
folding enthalpy [1]: -18.4 kcal/mol
Tm [2]: 51.3 °C

GCGTCGCGAAAGCAAAGC ((.(.((....)).).))
folding enthalpy [1]: -21.3 kcal/mol
Tm [2]: 62.6 °C

GCGTCGCGAAAGCAATGC ((.(.((....)).).))
folding enthalpy [1]: -21.6 kcal/mol
Tm [2]: 43.9 °C

GCGTCGCGAAAGCGTTGC ((..(((....)))..))
folding enthalpy [1]: -17.9 kcal/mol
Tm [2]: 48.6 °C

GCGTCGCGAAAGCTACGC ((((.((....)).))))
folding enthalpy [1]: -29.4 kcal/mol
Tm [2]: 66.9 °C

GCGTCGGCGAAAGCCCGC (((..(((....))))))
folding enthalpy [1]: -17 kcal/mol
Tm [2]: 58.7 °C

GCGTCTAACGC ((((...))))
folding enthalpy [1]: -20.6 kcal/mol
Tm [2]: 53.3 °C

GCGTCTCACGC ((((...))))
folding enthalpy [1]: -23.4 kcal/mol
Tm [2]: 56.4 °C

GCGTCTCCGAAAGGACGC (((..(((....))))))
folding enthalpy [1]: -33.1 kcal/mol
Tm [2]: 56.8 °C

GCGTCTCGAAAGAGCCGC (((.(((....))).)))
folding enthalpy [1]: -42.6 kcal/mol
Tm [2]: 56.5 °C

GCGTCTCGAAAGAGCGC (((.(((....))))))
folding enthalpy [1]: -31 kcal/mol
Tm [2]: 66.8 °C

GCGTCTGGAAACAAACGC ((((.((....)).))))
folding enthalpy [1]: -32.2 kcal/mol
Tm [2]: 44.5 °C

GCGTCTGGAAACAGATGC ((.((((....)))).))
folding enthalpy [1]: -55.5 kcal/mol
Tm [2]: 54.6 °C

GCGTCTGTACGC ((((....))))
folding enthalpy [1]: -26.2 kcal/mol
Tm [2]: 53.3 °C

GCGTGAACGAAAGTTCGC (((..(((....))))))
folding enthalpy [1]: -15.3 kcal/mol
Tm [2]: 48.6 °C

GCGTGACGAAAGTCTCGC (((.(((....))).)))
folding enthalpy [1]: -39.4 kcal/mol
Tm [2]: 67.7 °C

GCGTGAGGAAACTCACAC (.(((((....))))).)
folding enthalpy [1]: -13.8 kcal/mol
Tm [2]: 42.3 °C

GCGTGAGGAAACTCGCGC (((.(((....))).)))
folding enthalpy [1]: -43 kcal/mol
Tm [2]: 64.8 °C

GCGTGAGGAAACTTACGC ((((.((....)).))))
folding enthalpy [1]: -33.8 kcal/mol
Tm [2]: 52 °C

GCGTGATCGAAAGATCGC (((..(((....))))))
folding enthalpy [1]: -15.6 kcal/mol
Tm [2]: 47.5 °C

GCGTGCCCACGC ((((....))))
folding enthalpy [1]: -26.6 kcal/mol
Tm [2]: 60.2 °C

GCGTGCGAAAGCAGACGC ((((((....)))..)))
folding enthalpy [1]: -28.1 kcal/mol
Tm [2]: 62.7 °C

GCGTGCGAACGC ((((....))))
folding enthalpy [1]: -18.2 kcal/mol
Tm [2]: 69 °C

GCGTGCGCGAAAGCGCGC (((..(((....))))))
folding enthalpy [1]: -6.87 kcal/mol
Tm [2]: 65.1 °C

GCGTGCGGAAACGCATGC ((.((((....)))).))
folding enthalpy [1]: -31 kcal/mol
Tm [2]: 67.4 °C

GCGTGCTCGAAAGAGCGC (((..(((....))))))
folding enthalpy [1]: -10.2 kcal/mol
Tm [2]: 51.5 °C

GCGTGGATACGC ((((....))))
folding enthalpy [1]: -28.2 kcal/mol
Tm [2]: 66.6 °C

GCGTGGCGAAAGCAAGGC ((.(.((....)).).))
folding enthalpy [1]: -18.8 kcal/mol
Tm [2]: 46.6 °C

GCGTGGCGAAAGCCTGGC ((..(((....)))..))
folding enthalpy [1]: -17.4 kcal/mol
Tm [2]: 52.4 °C

GCGTGGCGAAAGCCTTGC ((..(((....)))..))
folding enthalpy [1]: -16.4 kcal/mol
Tm [2]: 48 °C

GCGTGGCGAAAGCTCCGC (((..((....))..)))
folding enthalpy [1]: -22.1 kcal/mol
Tm [2]: 54.8 °C

GCGTGGCGAAAGCTGCGC (((..((....))..)))
folding enthalpy [1]: -40.4 kcal/mol
Tm [2]: 67.9 °C

GCGTGGCGAAAGCTTCGC (((..((....))..)))
folding enthalpy [1]: -23.6 kcal/mol
Tm [2]: 59.5 °C

GCGTGGTCGAAAGACCGC (((..(((....))))))
folding enthalpy [1]: -10.9 kcal/mol
Tm [2]: 53.2 °C

GCGTGTCGAAAGACCGC (((.(((....))))))
folding enthalpy [1]: -33 kcal/mol
Tm [2]: 67 °C

GCGTGTGCGAAAGCACGC (((..(((....))))))
folding enthalpy [1]: -9.9 kcal/mol
Tm [2]: 57.5 °C

GCGTGTTACGC ((((...))))
folding enthalpy [1]: -24 kcal/mol
Tm [2]: 61.6 °C

GCGTGTTGACGC ((((....))))
folding enthalpy [1]: -23.9 kcal/mol
Tm [2]: 55 °C

GCGTTAACGAAAGTTCGC (((..(((....))))))
folding enthalpy [1]: -29.4 kcal/mol
Tm [2]: 46.8 °C

GCGTTACAACGC ((((....))))
folding enthalpy [1]: -26.4 kcal/mol
Tm [2]: 58.6 °C

GCGTTACCACGC ((((....))))
folding enthalpy [1]: -24.2 kcal/mol
Tm [2]: 52.8 °C

GCGTTACGACGC ((((....))))
folding enthalpy [1]: -25.9 kcal/mol
Tm [2]: 56.8 °C

GCGTTAGACGC ((((...))))
folding enthalpy [1]: -18.1 kcal/mol
Tm [2]: 51.3 °C

GCGTTAGCACGC ((((....))))
folding enthalpy [1]: -8.5 kcal/mol
Tm [2]: 61.7 °C

GCGTTAGGAAACTAGTGC ((..(((....)))..))
folding enthalpy [1]: -11.4 kcal/mol
Tm [2]: 25.7 °C

GCGTTAGTACGC ((((....))))
folding enthalpy [1]: -19.8 kcal/mol
Tm [2]: 51.1 °C

GCGTTATCGAAAGATCGC (((..(((....))))))
folding enthalpy [1]: -26.1 kcal/mol
Tm [2]: 44.3 °C

GCGTTCAGACGC ((((....))))
folding enthalpy [1]: -23.8 kcal/mol
Tm [2]: 53.6 °C

GCGTTCCGAAAGGACCGC (((.(((....))).)))
folding enthalpy [1]: -46.4 kcal/mol
Tm [2]: 58.4 °C

GCGTTCCGAAAGGACGC (((.(((....))))))
folding enthalpy [1]: -41.9 kcal/mol
Tm [2]: 63.3 °C

GCGTTCCGACGC ((((....))))
folding enthalpy [1]: -27.8 kcal/mol
Tm [2]: 58 °C

GCGTTCGAAAGAACCCGC ((((((....)))..)))
folding enthalpy [1]: -14.2 kcal/mol
Tm [2]: 40.8 °C

GCGTTCGAAAGAAGTCGC ((((((....)))..)))
folding enthalpy [1]: -26.4 kcal/mol
Tm [2]: 37.7 °C

GCGTTCGAAAGAATACGC ((((((....)))..)))
folding enthalpy [1]: -27.3 kcal/mol
Tm [2]: 47.5 °C

GCGTTCGAAAGAATTCGC ((((((....)))..)))
folding enthalpy [1]: -26.6 kcal/mol
Tm [2]: 36.2 °C
